Measurements as given in ChEMBL document CHEMBL4346669, “Novel nannocystin A analogues as anticancer therapeutics: Synthesis, biological evaluations and structure-activity relationship studies” (Eur J Med Chem, 2019).
Active and inactive are the calls of the source. No cut-off for these calls is given here.

Key:
A549 [1] = test: Cell cycle arrest in human A549 cells assessed as accumulation at G1 phase at 30 nM after 24 hrs by propidium iodide/RNase A staining-based flow cytometric analysis (reference value: 57.41%); assay type: functional
SH-SY5Y = test: Antiproliferative activity against human SH-SY5Y cells assessed as reduction in cell viability measured after 72 hrs by MTT assay; assay type: functional, cell-based
Outline: (§1)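 Cells seeded at 5×10^3 per well and cultured overnight, then exposed for 72 h at 37 °C to six concentrations from 10 µM down to 0.0001 µM (from 10 mM DMSO stock diluted in medium; vehicle 1% DMSO in PBS). MTT at 0.5 mg/mL was added for 4 h, formazan dissolved in DMSO, and A570 read. IC50 given as mean ± SD of three independent experiments.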

A549 [2] = test: Induction of apoptosis in human A549 cells at 60 nM by Annexin-V FITC/propidium iodide staining based flow cytometric analysis; assay type: functional, cell-based; conditions: TDE = time-dependent effect
A549 [3] = test: Cell cycle arrest in human A549 cells assessed as accumulation at G2 phase after 24 hrs by propidium iodide/RNase A staining-based flow cytometric analysis; assay type: functional
A549 [4] = test: Induction of apoptosis in human A549 cells assessed as necrotic cells at 30 nM after 12 hrs by Annexin-V FITC/propidium iodide staining based flow cytometric analysis (reference value: 1.28%); assay type: functional
A549 [5] = test: Induction of apoptosis in human A549 cells assessed as late apoptotic cells at 60 nM after 12 hrs by Annexin-V FITC/propidium iodide staining based flow cytometric analysis (reference value: 1.22%); assay type: functional
A549 [6] = test: Induction of apoptosis in human A549 cells assessed as necrotic cells at 60 nM after 12 hrs by Annexin-V FITC/propidium iodide staining based flow cytometric analysis (reference value: 1.28%); assay type: functional
A549 [7] = test: Inhibition of colony formation in human A549 cells at 10 to 20 nM incubated for 3 days followed by further incubation in drug-free medium and measured after 15 days by crystal violet staining-based inverted microscopic analysis; assay type: functional, cell-based
Outline: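 500 A549 cells/well incubated 24 h, then treated with 5, 10 or 20 nM for 3 days, followed by drug-free medium changed every 3 days. At day 15 after plating, colonies fixed in 95% ethanol 15 min, stained with 0.1% crystal violet, counted (colony = over 100 cells); mean ± SD of three independent experiments.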

A549 [8] = test: Cell cycle arrest in human A549 cells assessed as accumulation at G2 phase at 90 nM after 24 hrs by propidium iodide/RNase A staining-based flow cytometric analysis (reference value: 30.02%); assay type: functional
A549 [9] = test: Induction of apoptosis in human A549 cells assessed as late apoptotic cells at 60 nM after 24 hrs by Annexin-V FITC/propidium iodide staining based flow cytometric analysis; assay type: functional
Outline: (§2)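 Time-course: A549 (2×10^5 cells/well, grown overnight) exposed to 60 nM for 6, 12 or 24 h; untreated control. Cells trypsinized, washed in cold PBS, stained 15 min with Annexin V-FITC in binding buffer, then PI, and read by flow cytometry; duplicate experiments.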

A549 [10] = test: Induction of apoptosis in human A549 cells assessed as early apoptotic cells at 90 nM after 12 hrs by Annexin-V FITC/propidium iodide staining based flow cytometric analysis (reference value: 0.32%); assay type: functional
A549 [11] = test: Cell cycle arrest in human A549 cells assessed as accumulation at G2 phase at 60 nM after 24 hrs by propidium iodide/RNase A staining-based flow cytometric analysis (reference value: 30.02%); assay type: functional
A549 [12] = test: Induction of apoptosis in human A549 cells assessed as reduction in Bcl-2 expression at 30 to 90 nM by Western blot analysis
A549 [13] = test: Induction of apoptosis in human A549 cells assessed as increase in Bax protein expression by Western blot analysis; assay type: functional, cell-based
Outline: (§3)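 A549 treated 30, 60 and 90 nM for 24 h; lysates normalized by BCA, 30 μg protein denatured in SDS buffer at 100 °C 8 min, SDS-PAGE, PVDF transfer, blocked in 5% milk/TBS-0.05% Tween 2 h, primary antibodies overnight at 4 °C, HRP anti-rabbit IgG 2 h, ECL detection; β-actin loading control.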

A549 [14] = test: Induction of apoptosis in human A549 cells assessed as early apoptotic cells at 60 nM after 6 hrs by Annexin-V FITC/propidium iodide staining based flow cytometric analysis; assay type: functional; outline: as §2
A549 [15] = test: Induction of apoptosis in human A549 cells assessed as increase in caspase3 expression by Western blot analysis; assay type: functional, cell-based; outline: as §3
A549 [16] = test: Induction of apoptosis in human A549 cells assessed as early apoptotic cells at 60 nM after 24 hrs by Annexin-V FITC/propidium iodide staining based flow cytometric analysis; assay type: functional; outline: as §2
HCT-116 = test: Antiproliferative activity against human HCT116 cells assessed as reduction in cell viability measured after 72 hrs by MTT assay; assay type: functional, cell-based; conditions: Homo sapiens, HCT-116, 72 h; read-out: IC50
Outline: (§4)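 Cells seeded 5×10^3/well, cultured overnight, then exposed to 10, 1, 0.1, 0.01, 0.001 and 0.0001 µM (from 10 mM DMSO stocks diluted in medium; vehicle 1% DMSO PBS) for 72 h at 37 °C. Medium replaced with 0.5 mg/mL MTT for 4 h, formazan dissolved in DMSO, A570 read. IC50 as mean ± SD of three independent experiments.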

A549 [17] = test: Induction of apoptosis in human A549 cells assessed as late apoptotic cells at 30 nM after 12 hrs by Annexin-V FITC/propidium iodide staining based flow cytometric analysis (reference value: 1.22%); assay type: functional
MCF7 = test: Antiproliferative activity against human MCF7 cells assessed as reduction in cell viability measured after 72 hrs by MTT assay; assay type: functional, cell-based; conditions: MCF7, 72 h; outline: as §1
A549 [18] = test: Cell cycle arrest in human A549 cells assessed as accumulation at S phase at 60 nM after 24 hrs by propidium iodide/RNase A staining-based flow cytometric analysis (reference value: 12.57%); assay type: functional
A549 [19] = test: Induction of apoptosis in human A549 cells assessed as viable cells at 30 nM after 12 hrs by Annexin-V FITC/propidium iodide staining based flow cytometric analysis (reference value: 97.18%); assay type: functional; conditions: A549, 12 h, read-out: Activity
A549 [20] = test: Induction of apoptosis in human A549 cells after 12 hrs by Annexin-V FITC/propidium iodide staining based flow cytometric analysis; assay type: functional, cell-based
A549 [21] = test: Induction of apoptosis in human A549 cells assessed as necrotic cells at 60 nM after 24 hrs by Annexin-V FITC/propidium iodide staining based flow cytometric analysis; assay type: functional; outline: as §2
A549 [22] = test: Antiproliferative activity against human A549 cells assessed as reduction in cell viability measured after 72 hrs by MTT assay; assay type: functional, cell-based; conditions: Homo sapiens, A549, 72 h; read-out: IC50; outline: as §4
A549 [23] = test: Induction of apoptosis in human A549 cells assessed as viable cells at 60 nM after 24 hrs by Annexin-V FITC/propidium iodide staining based flow cytometric analysis; assay type: functional; conditions: A549, 24 h, read-out: Activity; outline: as §2
A549 [24] = test: Induction of apoptosis in human A549 cells assessed as late apoptotic cells at 60 nM after 6 hrs by Annexin-V FITC/propidium iodide staining based flow cytometric analysis; assay type: functional; outline: as §2

IC50 (SH-SY5Y): 9.6 nM
IC50 (HCT-116): 48.5 nM
IC50 (MCF7): 15 nM
IC50 (A549 [22]): 20.2 nM
SMILES: COc1cc(C[C@H]2NC(=O)[C@H](C(C)C)N(C)C(=O)/C(C)=C/C[C@@H](OC)/C(C)=C/C=C/[C@@H](C)[C@@H](c3ccccc3)OC(=O)[C@H](C(C)C)NC2=O)ccc1O
Activity (A549 [1]): 49.14%
Activity (A549 [2]): Tde
Activity (A549 [3]): Dose-dependent effect
Activity (A549 [4]): 9.87%
Activity (A549 [5]): 20.03%
Activity (A549 [6]): 10.19%
inhibition (A549 [7]): Active
Activity (A549 [8]): 57.73%
Activity (A549 [9]): 29.03%
Activity (A549 [10]): 3.55%
Activity (A549 [11]): 40.8%
Activity (A549 [12]): Active
Activity (A549 [13]): Dose-dependent effect
Activity (A549 [14]): 0.34%
Activity (A549 [15]): Dose-dependent effect
Activity (A549 [16]): 3.48%
Activity (A549 [17]): 13.6%
Activity (A549 [18]): 14.75%
viability at 0.03 µM (A549 [19]): 75.3%
Activity (A549 [20]): Dose-dependent effect
Activity (A549 [21]): 13.07%
viability at 0.06 µM (A549 [23]): 54.4%
Activity (A549 [24]): 5.08%
